Sampled rows, rich in hits. Any-hit rate of the full collection: about 1.6%.
TLR4 MyD88 comp – inhibitors of TLR4-MyD88 association in cells, primary screen, cell-based, HeLa CL3-4, BLA complementation, FRET ratio. 200,000 compounds, 0.18% hits. inhibition, % at 8.4 µM. HeLa CL3-4 TLR4/MyD88 BLA complementation. AID 861, 2007. Toll-like receptor 4 (Homo sapiens) + Myeloid differentiation primary response protein …; in the data active = inhibition above about 25%;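 note: 0% = vehicle and 100% = reference inhibitor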
NOD2 RIPK2 PPI – NOD2-RIPK2 binding disruptors in cells, primary screen, fluorescence, CHO cells, BLA complementation | CCF4 ratio | inhibition, % at 4.98 µM | 360,000 compounds, 0.38% hits | AID 624267, 2012; in the data active = inhibition above about 21%;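 note: 0% = vehicle only and 100% = reference blocker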
Target sequence (O43353 whole entry, looked up): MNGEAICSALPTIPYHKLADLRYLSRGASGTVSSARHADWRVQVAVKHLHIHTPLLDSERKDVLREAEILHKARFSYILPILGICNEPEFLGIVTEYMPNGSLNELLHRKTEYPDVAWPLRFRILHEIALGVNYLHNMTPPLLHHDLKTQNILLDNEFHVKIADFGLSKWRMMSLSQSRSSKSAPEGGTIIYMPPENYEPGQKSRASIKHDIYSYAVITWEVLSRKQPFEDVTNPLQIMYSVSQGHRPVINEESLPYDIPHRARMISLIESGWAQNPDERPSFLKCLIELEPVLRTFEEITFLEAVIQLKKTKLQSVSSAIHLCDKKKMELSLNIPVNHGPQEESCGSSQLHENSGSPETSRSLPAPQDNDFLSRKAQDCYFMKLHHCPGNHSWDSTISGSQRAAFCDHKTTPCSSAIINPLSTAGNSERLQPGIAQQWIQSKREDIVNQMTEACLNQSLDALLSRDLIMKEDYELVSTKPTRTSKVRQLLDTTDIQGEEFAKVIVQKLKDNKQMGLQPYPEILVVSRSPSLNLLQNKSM
SR-BI HDL uptake – inhibitors of SR-BI mediated HDL lipid uptake, primary screen, ldlA[mSR-BI] cells, fluorescence, single point; Scavenger receptor class B member 1 (Mus musculus), Q61009; ldlA[mSR-BI] CHO cells, DiI-HDL uptake fluorescence, 3 h; inhibition, % at 12.5 µM; 320,000 compounds, 0.96% hits; AID 488896, 2010;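 active = mean replicate inhibition of at least 70% and a set share of replicates each scoring 70 or more; inconclusive = meets just one of the two criteria; inactive = fails both criteria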;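 note: 0% = median of neutral control wells and 100% = median of positive control wells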
SR-BI uptake up – activators of SR-BI mediated DiI-HDL uptake, primary screen, ldlA[mSR-BI] CHO cells, DiI fluorescence; 3 h; 100 = double the neutral-control signal; activation, % at 12.5 µM; 320,000 compounds, 0.096% hits; AID 504775, 2011;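 active = mean replicate activation of at least 60% and every replicate at or above 60%; inconclusive = mean or all-replicate condition met, but not both; inactive = mean below 60% and not all replicates reaching 60%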;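 note: 0% = median plate neutral-control signal and 100% = twice that signal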
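Assay system: LDL receptor-deficient CHO ldlA cells overexpressing murine SR-BI / Medium: BSA-supplemented, HEPES-buffered Ham's F12, pH 7.4 / Probe or stimulus: DiI-labelled HDL at 10 µg/mL final / Timing: compound with DiI-HDL co-incubation, 3 h at 37 °C / Technique: bottom-read cell fluorescence after medium removal, ex 550/em 595 nm / Measure: HDL uptake via cellular fluorescence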
Lipid droplet – inhibitors of hepatocyte lipid droplet formation, primary screen, imaging, high-throughput imaging, BODIPY stain; 240,000 compounds, 0.4% hits; AML12 mouse hepatocytes, oleate lipid droplets; inhibition, % at 6.5 µM; AID 1656, 2009;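 active = lipid droplet intensity inhibited by at least 50%, with more than 500 cells counted; inconclusive = wells with under 300 cells, treated as cytotoxic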
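Material – AML12 mouse liver cells · Also added – oleate loading, 100 µM · Compound dosing – 6.5 µM single-point dosing · Times – overnight treatment with compound plus oleate · Measured by – fluorescence imaging, 20x objective, two fields per well · Read-out – percent inhibition of filter-corrected integrated lipid droplet intensity per well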
TLR9-MyD88 block – inhibitors of TLR9-MyD88 association in cells, primary screen, cell-based, CHO, BLA complementation, fluorescence; inhibition, % at 4.98 µM; 340,000 compounds, 0.21% hits; CCF4 FRET ratio; AID 504734, 2011; Toll-like receptor 9 (Homo sapiens) + Myeloid differentiation primary response protein …;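 active = inhibition above the mean over all tested compounds plus 3 SD, cut at about 21% in these data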;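 note: 0% = DMSO only wells and 100% = clavulanate BLA inhibitor control wells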
An asterisk follows results filed as active; u = inconclusive; x = no result shown.

SMILES	TLR4 MyD88 comp	NOD2 RIPK2 PPI	SR-BI HDL uptake	SR-BI uptake up	Lipid droplet	TLR9-MyD88 block
Cc1nc2c(-c3ccc(F)cc3)c(C)nn2c(C)c1CCC(=O)NC(C)CCc1ccco1 (stereo unspecified)	-7	6	63	-63	-38	-1
C=CCN(c1ccccc1OC)S(=O)(=O)c1ccc(Cl)c(C(=O)Nc2ccc(N3CCOCC3)cc2)c1	2	-5	96*	-96	25	-5
Oc1ccc(C[C@H]2CNC(=S)N2CC2CCCN2C[C@H](Cc2ccccc2)N2C[C@H](Cc3ccc(O)cc3)N(CCc3ccccc3)C2=S)cc1 (stereo partly specified)	x	-9	-108	108*	x	-11
CCCCc1ccc(N=N/C(C(=O)Nc2ccccc2OC)=C(/C)O)cc1	-7	-3	17	-17	-2	-4
CN1CCN(C(=O)c2cc(Br)cn2C)CC1	x	-2	-4	4	x	-12
COc1ccccc1Cc1c(-c2ccc(F)cc2)nc2ccc(Cl)cn12	x	0	x	x	x	x
COc1cc(C)c(NC(=O)c2cccc(S(=O)(=O)N3CCCC3)c2)cc1OC	x	2	86*	-86	x	-10
CCOc1ccc(CCNC(=O)CS(=O)Cc2nc(-c3ccc(C)cc3)oc2C)cc1OCC (stereo unspecified)	x	-1	68	-68	46	-29
Cc1c(C(=O)c2ccc(Cl)c(Cl)c2)cnc2cc3c(cc12)OCO3	3	1	-69	69*	-7	2
O=C(COC(=O)c1cc([N+](=O)[O-])ccc1N1CCOCC1)Nc1ncc(Cl)cc1Cl	x	2	86*	x	0	3
Cc1ccc(-c2nc(N)sc2-c2ccc(C)cc2)cc1	-2	11	73*	-73	-4	4
CC(C)(C)NC(=O)C(c1ccnc2ccccc12)n1c(=O)c(-c2ccccc2)nc2ccccc21 (stereo unspecified)	x	-7	x	x	x	x
CCN1C(c2ccccc2)=C(c2ccccc2)S/C1=C\C=C1/SC(=S)N(C)C1=O	-8	0	-18	18	x	-1
O=C(c1cc2ccccc2o1)N1CCCCCC1	-6	-7	-21	21	-14	7
O=[N+]([O-])c1cccc(-c2c(-c3ccccc3)ncc3cc(F)ccc23)c1	x	-4	21	-21	x	2
CC(C)OCCCN1CC(=O)N2C(c3cccc([N+](=O)[O-])c3)c3[nH]c4ccccc4c3C[C@H]2C1=O (stereo partly specified)	x	7	81*	-81	-4	2
CCCn1c(=O)[nH]c(=O)c2c1nc(-c1ccc(OC(F)F)c(OC)c1)n2CCOC	-6	6	18	-18	0	1
C=CCOc1c(Br)cc(/C=C2\SC(=Nc3ccccc3)NC2=O)cc1OC	x	2	72*	-72	-1	-11
O=C(Nc1ccc(-c2n[nH]c(=S)o2)cc1)c1ccccc1Br	x	-14	-18	18	-4	1
O=C(NNC(=O)c1ccc2ccccc2c1O)c1ccccc1Cl	3	-5	35	-35	2	-4
Cc1cccc(C(=O)Nc2cc(NC(=O)c3cccs3)ccc2C)c1	x	-1	74*	-74	24	-2
Cc1cccc(C(=O)OCC(=O)c2ccc3c(c2)NC(=O)CO3)c1	x	4	0	0	x	0
COc1ccccc1-c1cccc(-c2nc(C(=O)Nc3nccs3)cc3c2[C@H](CCO)N(C(C)=O)C3)c1	x	-10	x	x	x	x
CN(C(=O)c1cccc(NC(=O)Cc2ccc(NC(=O)C3CCCN(C(=O)C4CCCC4)C3)cc2)c1)C1CCCC1 (stereo unspecified)	x	-1	68	-68	x	-3
COc1ccccc1N1CCN(CCN2C(=O)C3CCCN3C2=O)CC1 (stereo unspecified)	x	-2	-8	8	-8	-8
SMILES	TLR4 MyD88 comp	NOD2 RIPK2 PPI	SR-BI HDL uptake	SR-BI uptake up	Lipid droplet	TLR9-MyD88 block
COc1ccccc1C(=O)COC(=O)c1cccc(-n2cnnn2)c1	x	-5	16	-16	x	1
N/C(CC(=O)Nc1cccc(C(F)(F)F)c1)=N/O	1	3	-89	89*	x	-2
Cc1cc(NC(=O)c2sc(Nc3ccc(F)c(Cl)c3)nc2N)no1	-10	3	87*	-87	2	-14
CCOc1ccccc1NC(=O)CCNC(=O)c1ccc(Cl)cc1	17	-4	x	x	45	-7
Cc1cccc(N2C(=O)CC(SC(=Nc3ccccc3)Nc3ccccc3)C2=O)c1 (stereo unspecified)	3	1	74*	-74	-9	-6
COCCOC(=O)C1=C(C)NC(=S)NC1/C=C/c1ccccc1 (stereo unspecified)	-2	-6	40	-40	-5	-11
Cn1c(=O)[nH]c(=O)c2c1nc(N1CCCCC1)n2CCSc1ncccn1	x	-4	-7	7	x	-8
COCCN(C(=O)CCC(=O)Nc1ccccn1)C(C(=O)NCCC(C)C)c1ccc(F)cc1 (stereo unspecified)	x	0	x	x	-6	-11
Cn1c(/C=C(\C#N)C(N)=S)ccc1-c1ccc(Br)cc1	-4	5	74*	-74	2	3
COc1ccccc1N(Cc1cc(=O)[nH]c2ccccc12)C(=O)C(C)C	x	-9	x	x	-22	-2
Cc1ccc(Cn2nc(C)c(C(=O)NCC(c3ccc(F)cc3)N3CCOCC3)c2Cl)cc1 (stereo unspecified)	x	-1	16	-16	x	-6
Cc1ccccc1CSCC(=O)NCCSc1ccccn1	-5	6	-10	10	-12	2
Cc1ccc2c(c1)N(C(=O)CCC(=O)NCCN1CCOCC1)CC(C)O2 (stereo unspecified)	x	3	-21	21	-1	5
Cc1ccc(-c2cc(C(=O)NCCc3ccc(S(N)(=O)=O)cc3)c3ccccc3n2)cc1	-10	0	86*	-86	-16	3
CNC(=O)c1cccc(NC(=O)c2cc(-c3ccccc3)nc3c2cnn3C(C)C)c1	x	2	82*	-82	x	8
CCOC(=O)c1cnn2c(N)c(C#N)cnc12	-7	-4	x	x	0	-5
COc1ccc(/C=C/c2c(-c3ccc(OC)cc3)oc3ccccc23)cc1	x	-10	78*	-78	x	-1
CCN(CC)S(=O)(=O)c1cccc(NC(=O)c2ccc(C#N)cc2)c1	-2	-4	77*	-77	5	-7
COc1ccc(-c2sc(NC(C)=O)nc2-c2ccccc2)cc1	-1	12	80*	-80	24	-1
CCOc1ccc(C(=O)Nc2ccc(N3CCN(C(C)=O)CC3)cc2)cc1[N+](=O)[O-]	0	-14	72*	-46	-4	-7
O=C(O)CC(c1ccccc1)c1ccc2c(c1)OCO2 (stereo unspecified)	x	-8	x	x	x	-8
COc1ccc(/C=N/NC(=O)c2ccc(COc3ccccc3Cl)o2)c(OC)c1C	9	4	76*	-76	5	7

Bioassay records (PubChem BioAssay)
